Data published in ChEMBL document CHEMBL4038301 (J Med Chem, 2017).

Assays:
[1] = test system: Rattus norvegicus; experiment: Terminal half life in Sprague-Dawley rat at 1 mg/kg, iv up to 24 hrs post dose by LC/MS/MS analysis; type: ADME, organism-based; settings: in vivo
Outline: (§1)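 Male Sprague–Dawley rats (250–350 g, n=2), dual-cannulated (carotid artery and jugular vein). Dosed 1.0 mg/kg IV into the jugular vein in 10% ethanol, 50–70% PEG 400 and 20–40% saline.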

[2] = test system: Rattus norvegicus; experiment: MRT in Sprague-Dawley rat at 1 mg/kg, iv up to 24 hrs post dose by LC/MS/MS analysis; type: ADME, organism-based; settings: in vivo
[3] = test system: Rattus norvegicus; experiment: Volume of distribution at steady state in Sprague-Dawley rat at 1 mg/kg, iv up to 24 hrs post dose by LC/MS/MS Analysis; type: ADME, organism-based; settings: in vivo; outline: as §1
[4] = Total plasma concentration in Sprague-Dawley rat at 10 mg/kg, po after 1 hr post dose by LC/MS/MS analysis; type: ADME, organism-based
[5] = Total drug level in Sprague-Dawley rat brain at 10 mg/kg, po after 1 hr post dose by LC/MS/MS analysis; type: ADME, organism-based; settings: read-out: Drug uptake
[6] = Ratio of drug level in Sprague-Dawley rat brain to plasma at 10 mg/kg, po after 1 hr post dose by LC/MS/MS analysis; type: ADME, organism-based
[7] = test system: Plasma; experiment: Unbound plasma concentration in Sprague-Dawley rat at 10 mg/kg, po after 1 hr post dose by LC/MS/MS analysis; type: ADME, organism-based; settings: in vivo
[8] = test system: Brain; experiment: Unbound drug level in Sprague-Dawley rat brain at 10 mg/kg, po after 1 hr post dose by LC/MS/MS analysis; type: ADME, organism-based; settings: in vivo
[9] = Ratio of unbound drug level in Sprague-Dawley rat brain to plasma at 10 mg/kg, po after 1 hr post dose by LC/MS/MS analysis; type: ADME, organism-based
[10] = test system: Rattus norvegicus; experiment: Tmax in Sprague-Dawley rat at 10 mg/kg administered via nasogastric gavage up to 24 hrs by LC/MS/MS analysis; type: ADME, organism-based; settings: in vivo, po
[11] = test system: Rattus norvegicus; experiment: Cmax in Sprague-Dawley rat at 10 mg/kg, administered via nasogastric gavage up to 24 hrs by LC/MS/MS analysis; type: ADME, organism-based; parameters: dose 10 mg/kg, route nasogastric; settings: in vivo, po
[12] = test system: Rattus norvegicus; experiment: AUC in Sprague-Dawley rat at 10 mg/kg, administered via nasogastric gavage up to 24 hrs by LC/MS/MS analysis; type: ADME, organism-based; parameters: time < 24 hr, dose 10 mg/kg, route nasogastric; settings: in vivo, po
[13] = test system: Rattus norvegicus; experiment: Oral bioavailability in Sprague-Dawley rat at 10 mg/kg, administered via nasogastric gavage up to 24 hrs by LC/MS/MS analysis; type: ADME, organism-based; settings: in vivo
[14] = (§2) Terminal half life in cynomolgus monkey at 0.5 mg/kg, iv up to 24 hrs by LC/MS/MS analysis; type: ADME, organism-based, Macaca fascicularis; settings: in vivo, read-out: beta t1/2
[15] = test system: Cynomolgus monkey; experiment: MRT in cynomolgus monkey at 0.5 mg/kg, iv up to 24 hrs by LC/MS/MS analysis; type: ADME, organism-based, Macaca fascicularis; settings: in vivo
[16] = Plasma clearance in cynomolgus monkey at 0.5 mg/kg, iv up to 24 hrs by LC/MS/MS analysis; type: ADME, organism-based, Macaca fascicularis
[17] = test system: Cynomolgus monkey; experiment: Cmax in cynomolgus monkey at 5 mg/kg administered via nasogastric gavage up to 24 hrs by LC/MS/MS analysis; type: ADME, organism-based, Macaca fascicularis; parameters: dose 5 mg/kg, route nasogastric; settings: in vivo, po
[18] = test system: Cynomolgus monkey; experiment: AUC in cynomolgus monkey at 5 mg/kg administered via nasogastric gavage up to 24 hrs by LC/MS/MS analysis; type: ADME, organism-based, Macaca fascicularis; parameters: dose 5 mg/kg, time < 24 hr, route nasogastric; settings: in vivo, po
[19] = test system: Cynomolgus monkey; experiment: Oral bioavailability in cynomolgus monkey at 5 mg/kg administered via nasogastric gavage up to 24 hrs by LC/MS/MS analysis; type: ADME, organism-based, Macaca fascicularis; settings: in vivo
[20] = test system: Cynomolgus monkey; experiment: as §2; type: ADME, organism-based, Macaca fascicularis; settings: in vivo, 24 h
[21] = Apparent permeability across apical to basolateral side in MDCK cells expressing human MDR1 at 2 uM after 30 mins by LC-MS/MS; type: ADME, cell-based, Canis lupus familiaris; settings: dog, 0.5 h
[22] = Apparent permeability across basolateral to apical side in MDCK cells expressing human MDR1 at 2 uM after 30 mins by LC-MS/MS; type: ADME, cell-based, Canis lupus familiaris; settings: dog, 0.5 h
[23] = Apparent permeability across apical to basolateral side in human Caco2 cells at 2 uM after 10 mins by LC-MS/MS; type: ADME, cell-based; settings: caco-2, 10 min
[24] = Intrinsic clearance in human cryopreserved hepatocytes assessed per million cells at 5 uM measured after 15 to 120 mins by LC/MS/MS analysis; type: ADME, cell-based, Hepatocyte
Outline: (§3)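 Pooled human cryopreserved hepatocytes (19 donors, mixed gender), thawed and resuspended in KHB. Compound 5 µM final, shaken at 37 °C. Aliquots quenched in acetonitrile with carbamazepine at 0, 15, 30, 60 and 120 min. Percent parent remaining measured by LC/MS/MS. Midazolam served as positive control.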

[25] = Half life in human cryopreserved hepatocytes at 5 uM measured by LC/MS/MS analysis; type: ADME, cell-based, Hepatocyte; outline: as §3
[26] = Drug level in Harlan CD1 mouse brain at 3 mg/kg, ip at 15 mins; type: ADME, organism-based; settings: read-out: Drug uptake
[27] = Drug metabolism in cynomolgus monkey hepatic S9 fraction assessed as AO-mediated metabolite formation by LC/MS analysis; type: ADME, Macaca fascicularis, Liver
[28] = test system: Brain; experiment: Unbound concentration in Harlan CD1 mouse brain at 3 mg/kg, ip at 15 mins by equilibrium dialysis method; type: ADME, organism-based; settings: in vivo
[29] = Plasma clearance in cynomolgus monkey at 0.2 mg/kg, iv up to 24 hrs by LC/MS/MS analysis; type: ADME, organism-based, Macaca fascicularis

For `Cc1cc(Oc2cnc(C)nc2)cc(C(=O)Nc2ccc(F)cn2)n1`, the “beta t1/2” value [1] was 3.82 h, the MRT [2] was 3.18 h and the Vdss [3] was 1.2 L/kg. The concentration at 1 h [4] was 4820 nM, the concentration at 1 h [5] was 3220 nM and the BPR [6] was 0.67. The “Cp(f)” value [7] was 390 nM, the “Drug uptake(free)” value [8] was 142 nM and the “K(p,uu,brain)” value [9] was 0.36.

With `CCc1cccc(NC(=O)c2cc(Oc3cncnc3)cc(C)n2)n1` the “beta t1/2” value [1] was 6.73 h, the MRT [2] was 1.33 h and the Vdss [3] was 6.6 L/kg.

For `Cc1cc(Oc2cncc(F)c2)cc(C(=O)Nc2ccc(F)cn2)n1`, the “beta t1/2” value [1] was 4.68 h, the MRT [2] was 3.47 h and the Vdss [3] was 1.9 L/kg. For the same compound, the “Cp(f)” value [7] was 38.6 nM, the “Drug uptake(free)” value [8] was 31.6 nM and the “K(p,uu,brain)” value [9] was 0.82. The Tmax [10] was 1.5 h, the Cmax [11] was 3330 nM and the AUC [12] was 38 µM·h. For the same compound, the F [13] was 71%, the half-life [14] was 9.38 h and the MRT [15] was 5.05 h. For the same compound, the clearance [16] was 13.3 mL/min/kg, the Cmax [17] was 1360 nM and the AUC [18] was 6.43 µM·h. The F [19] was 35%.

For `Cc1cc(Oc2cncnc2)cc(C(=O)Nc2ccc(F)cn2)n1`, the “beta t1/2” value [1] was 6.5 h, the MRT [2] was 1.55 h and the Vdss [3] was 1.8 L/kg. For the same compound, the concentration at 1 h [4] was 3000 nM, the concentration at 1 h [5] was 2580 nM and the “Cp(f)” value [7] was 318 nM. The “Drug uptake(free)” value [8] was 201 nM, the Tmax [10] was 0.5 h and the Cmax [11] was 4340 nM. The AUC [12] was 14.6 µM·h, the F [13] was 53% and the “beta t1/2” value [20] was 5.03 h. For the same compound, the MRT [15] was 2.72 h, the clearance [16] was 15.5 mL/min/kg and the Cmax [17] was 1720 nM. For the same compound, the AUC [18] was 7.32 µM·h, the F [19] was 44% and the Papp [21] was 6.2 ×10⁻⁶ cm/s. It also gave a Papp [22] of 7.2 ×10⁻⁶ cm/s, a Papp [23] of 6.5 ×10⁻⁶ cm/s and a CLH [24] of 1.43 µL/min. For the same compound, the t1/2 [25] was 5.37 h, the concentration at […] [26] was 1480 nM and the Drug metabolism [27] was “Metabolite_Detected”. The “Drug uptake(free)” value [28] was 115 nM.

With `Cc1csc(NC(=O)c2cc(F)cc(Oc3cncnc3)c2)n1` the F [13] was < 5% and the clearance [29] was 24 mL/min/kg.

For `Cc1cccc(NC(=O)c2cc(Oc3cncc(F)c3)cc(C)n2)n1`, the “beta t1/2” value [1] was 4.47 h, the MRT [2] was 2 h and the Vdss [3] was 4.5 L/kg.

In the case of `Cc1cc(Oc2cncc(F)c2)cc(C(=O)Nc2cccc(F)n2)n1`, the “beta t1/2” value [1] is reported as 1.37 h, the MRT [2] is reported as 2.62 h and the Vdss [3] is reported as 11 L/kg.

With `Cc1cccc(NC(=O)c2cc(Oc3cncnc3)cc(C)n2)n1` the “beta t1/2” value [1] was 1.75 h, the MRT [2] was 0.65 h and the Vdss [3] was 1.6 L/kg.
